Test results reported in ChEMBL document CHEMBL1687821, “In vivo and in vitro efficacy of chloroquine against Plasmodium malariae and P. ovale in Papua, Indonesia” (Antimicrob Agents Chemother, 2011).

Tests used:
Plasmodium malariae [1] = test: Antimalarial activity against Plasmodium malariae ring stage infected in red blood cells in presence of AB+ human serum by drug susceptibility assay; assay type: functional, organism-based
Procedure, shortened: (§1)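 Field isolates from venous blood, leukocytes removed on CF11 column. Modified WHO schizont-maturation microtest at 2% hematocrit in McCoy's 5A with 20% AB+ serum, 11 twofold dilutions (chloroquine top 5,910 nM). Candle jar, 37.5°C, 15–56 h, stopped at >40% schizonts in the drug-free control. Schizonts (≥5 chromatin dots) per 200 asexual parasites, normalized to control. IC50 from inhibitory sigmoid Emax fit. Isolates grouped by predominant stage at start.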

Plasmodium ovale [2] = test: Antimalarial activity against Plasmodium ovale ring stage infected in red blood cells in presence of AB+ human serum by drug susceptibility assay; assay type: functional; procedure, shortened: as §1
Plasmodium malariae [3] = test: Antimalarial activity against Plasmodium malariae trophozoite stage infected in red blood cells in presence of AB+ human serum by drug susceptibility assay; assay type: functional, organism-based; procedure, shortened: as §1
Plasmodium ovale [4] = test: Antimalarial activity against Plasmodium ovale trophozoite stage infected in red blood cells in presence of AB+ human serum by drug susceptibility assay; assay type: functional; procedure, shortened: as §1
Plasmodium malariae [5] = test: Antimalarial activity against Plasmodium malariae in patients assessed as parasite reduction ratio at 25 mg/kg, po after 48 hrs; assay type: functional
Procedure, shortened: (§2)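 Oral chloroquine tablets (150 mg base each) at 25 mg/kg over 3 days, all doses supervised; dose repeated once if vomited within 60 min. Parasitemia counted on Giemsa-stained thick films as parasites per 200 WBCs by an expert microscopist. Reduction ratio taken at 48 h.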

Plasmodium ovale [6] = test: Antimalarial activity against Plasmodium ovale in patients assessed as parasite reduction ratio at 25 mg/kg, po after 48 hrs; assay type: functional; procedure, shortened: as §2

Compound `CCN(CC)Cc1cc(Nc2ccnc3cc(Cl)ccc23)ccc1O` has an IC50 (Plasmodium malariae [1]) of 0.0217 µM, an IC50 (Plasmodium ovale [2]) of 0.0043 µM and an IC50 (Plasmodium malariae [3]) of 0.0191 µM.
In the case of `C[C@H]1[C@H](OC(=O)CCC(=O)O)O[C@@H]2O[C@@]3(C)CC[C@H]4[C@H](C)CC[C@@H]1[C@@]24OO3` [ARTESUNATE], the IC50 (Plasmodium malariae [1]) is reported as 0.00177 µM, the IC50 (Plasmodium ovale [4]) is reported as 0.00128 µM and the IC50 (Plasmodium ovale [2]) is reported as 0.00116 µM. For the same compound, the IC50 (Plasmodium malariae [3]) was 0.00284 µM.
`CCN(CC)CCCC(C)Nc1ccnc2cc(Cl)ccc12` (stereo not drawn) [CHLOROQUINE] showed an IC50 (Plasmodium malariae [1]) of 0.014 µM, an IC50 (Plasmodium ovale [4]) of 0.0232 µM and a Ratio (Plasmodium malariae [5]) of 86. For the same compound, the IC50 (Plasmodium ovale [2]) was 0.0078 µM, the IC50 (Plasmodium malariae [3]) was 0.128 µM and the Ratio (Plasmodium ovale [6]) was 150.
Compound `OC(c1cc(C(F)(F)F)nc2c(C(F)(F)F)cccc12)C1CCCCN1` (stereo not drawn) [MEFLOQUINE] has an IC50 (Plasmodium malariae [1]) of 0.0368 µM, an IC50 (Plasmodium ovale [2]) of 0.0238 µM and an IC50 (Plasmodium malariae [3]) of 0.0469 µM.
`Clc1ccc2c(N3CCN(CCCN4CCN(c5ccnc6cc(Cl)ccc56)CC4)CC3)ccnc2c1` [PIPERAQUINE] was tested, and the IC50 (Plasmodium malariae [1]) was 0.029 µM, the IC50 (Plasmodium ovale [4]) was 0.00757 µM and the IC50 (Plasmodium ovale [2]) was 0.0102 µM. For the same compound, the IC50 (Plasmodium malariae [3]) was 0.0384 µM.
With `COc1ccc2nc3cc(Cl)ccc3c(Nc3cc(CN4CCCC4)c(O)c(CN4CCCC4)c3)c2n1` [PYRONARIDINE] the IC50 (Plasmodium malariae [1]) was 0.0041 µM, the IC50 (Plasmodium ovale [2]) was 0.00072 µM and the IC50 (Plasmodium malariae [3]) was 0.0078 µM.
